Legend:
[1] = Rate of reduction by human BE cell extract; assay type: functional
Procedure, shortened: (§1)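 Extract from 2 × 10⁷ BE cells in 2 mL PBS, sonicated and centrifuged to remove debris. Quinone at 100 µM in PBS with acetylated cytochrome c (100 µM) and NADPH (200 µM). Reduction was followed through cytochrome c reduction.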

NCI-H596 = experiment: In vitro cytotoxicity against H596 cell line; assay type: functional, Homo sapiens
Procedure, shortened: (§2)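 Continuous-exposure MTT assay at 600 cells/well. HT29 (colon) and H460 (large-cell lung) express high DTD; H596 (lung) and BE (colon) lack detectable DTD activity. Absorbance was read at 540 and 640 nm after 5 days, and growth inhibition was plotted against concentration. Triplicates at each concentration, on at least two occasions.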

[2] = target: NAD(P)H dehydrogenase [quinone] 1 (Homo sapiens) (UniProt P15559); experiment: Rate of reduction by human recombinant DTD; assay type: functional
Sequence of NAD(P)H dehydrogenase [quinone] 1 (Homo sapiens) (P15559 whole entry): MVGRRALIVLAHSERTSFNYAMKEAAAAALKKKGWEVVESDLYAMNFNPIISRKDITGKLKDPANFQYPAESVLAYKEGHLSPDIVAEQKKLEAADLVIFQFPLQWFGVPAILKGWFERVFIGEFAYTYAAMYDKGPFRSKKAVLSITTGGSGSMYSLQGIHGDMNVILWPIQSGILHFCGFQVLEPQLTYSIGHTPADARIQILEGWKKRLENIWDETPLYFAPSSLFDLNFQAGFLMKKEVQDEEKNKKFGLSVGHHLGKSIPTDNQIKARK
Procedure, shortened: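 Human recombinant DTD (specific activity 653 µmol/min/mg protein) with quinone at 50 µM in 50 mM Tris-HCl, pH 7.4. Reduction was followed through the coupled reduction of 70 µM cytochrome c.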

HT-29 = experiment: In vitro cytotoxicity against HT-29 cell line; assay type: functional, Homo sapiens; procedure, shortened: as §2
Nucleic Acid [3] = experiment: Ability to produce interstrand cross-links in the plasmid DNA at 100 uM concentration; assay type: functional
Procedure, shortened: (§3)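 Stocks were 10 mM in DMSO. DNA was ethanol-precipitated, denatured in 30% DMSO at 90 °C for 2 min and run on 0.8% agarose gels at 40 V for 16 h. Cross-linked versus single-stranded DNA was read by autoradiography.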

NCI-H460 = experiment: In vitro cytotoxicity against H460 cell line; assay type: functional, Homo sapiens; procedure, shortened: as §2
BE [4] = experiment: In vitro cytotoxicity against BE cell line; assay type: functional, Homo sapiens; procedure, shortened: as §2
Nucleic Acid [5] = experiment: Ability to produce interstrand cross-links in the plasmid DNA at 10 uM concentration; assay type: functional; procedure, shortened: as §3
BE [6] = experiment: Rate of reduction by human BE cell extract; Not Detected; assay type: functional, cell-based; procedure, shortened: as §1

Row | Compound | Rate of reduction [1] [nM/min/mg] | Cytotoxicity (NCI-H596) [nM] | Rate of reduction [2] [µM/min/mg] | Cytotoxicity (HT-29) [nM] | Activity (Nucleic Acid [3]) [%] | Cytotoxicity (NCI-H460) [nM] | Cytotoxicity (BE [4]) [nM] | Activity (Nucleic Acid [5]) [%] | Rate of reduction (BE [6])
1 | CCC1=C(N2CC2)C(=O)C(C)=C(N2CC2)C1=O | 4 | 98.5 | 12.5 | 3.9 | 100 | 1.6 | 84 | 69 | 
2 | CCCC1=C(N2CC2)C(=O)C(CCC)=C(N2CC2)C1=O | 1.7 | 1290 | 1 | 58.2 | 95.6 | 20.1 | 590 | 16.4 | 
3 | CC1=C(N2CC2)C(=O)C(C(C)C)=C(N2CC2)C1=O | 1.1 | 1230 | 2.7 | 33 | 87.8 | 3.6 | 1300 | 28.1 | 
4 | CCC1=C(N2CC2)C(=O)C(CC)=C(N2CC2)C1=O | 2.3 | 1160 | 3 | 21.8 | 100 | 4.1 | 290 | 60.9 | 
5 | CC1=C(N2CC2)C(=O)C(C)=C(N2CC2)C1=O | 9.2 | 48.8 | 21 | 3.4 | 100 | 0.77 | 25.9 | 79.8 | 
6 | O=C1C=C(N2CC2)C(=O)C=C1N1CC1 | 25.3 | 12.9 | 35.6 | 5.1 | 100 | 4.6 | 10.2 | 100 | 
7 | CCCC1=C(N2CC2)C(=O)C(C)=C(N2CC2)C1=O | 3.4 | 228 | 7.9 | 5.5 | 100 | 3.3 | 67 | 58.4 | 
8 | CC(C)C1=C(N2CC2)C(=O)C(C(C)C)=C(N2CC2)C1=O |  | 2620 | 0.22 | 2740 | 0 | 170 | 3130 | 0 | Not detected
